The source of these data is ChEMBL document CHEMBL2417552, “Screen of pseudopeptidic inhibitors of human sirtuins 1-3: two lead compounds with antiproliferative effects in cancer cells” (J Med Chem, 2013).

Data set [1] concerns the target T1, NAD-dependent protein deacetylase sirtuin-1 (Homo sapiens) (UniProt Q96EB6).
T1 sequence (whole entry): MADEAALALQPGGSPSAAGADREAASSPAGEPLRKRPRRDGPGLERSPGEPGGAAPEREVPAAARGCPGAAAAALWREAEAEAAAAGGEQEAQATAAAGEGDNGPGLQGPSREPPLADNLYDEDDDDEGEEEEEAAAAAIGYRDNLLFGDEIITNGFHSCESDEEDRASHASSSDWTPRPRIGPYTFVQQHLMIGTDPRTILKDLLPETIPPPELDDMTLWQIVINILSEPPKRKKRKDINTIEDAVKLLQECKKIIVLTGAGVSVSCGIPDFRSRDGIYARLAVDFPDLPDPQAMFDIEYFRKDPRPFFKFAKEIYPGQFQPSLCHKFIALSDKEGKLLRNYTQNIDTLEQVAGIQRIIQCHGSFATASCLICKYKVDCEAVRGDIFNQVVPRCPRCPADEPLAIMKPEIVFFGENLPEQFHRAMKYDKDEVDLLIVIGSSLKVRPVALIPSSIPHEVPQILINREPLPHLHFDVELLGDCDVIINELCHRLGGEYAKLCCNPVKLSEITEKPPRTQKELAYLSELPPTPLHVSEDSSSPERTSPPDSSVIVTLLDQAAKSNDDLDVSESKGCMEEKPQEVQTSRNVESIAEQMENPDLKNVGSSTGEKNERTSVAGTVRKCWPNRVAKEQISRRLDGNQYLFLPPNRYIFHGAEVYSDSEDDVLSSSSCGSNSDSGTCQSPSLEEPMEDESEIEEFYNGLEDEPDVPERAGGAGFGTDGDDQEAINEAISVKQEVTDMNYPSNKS
The settings on record: at 50 µM.

Data set [2] concerns MCF7. Put plainly: Cell cycle arrest in human MCF7 cells assessed as accumulation at G2 phase at 100 uM after 18 hrs by propidium iodide staining-based FACS flow cytometric analysis (reference value: 14.7%). The format is functional.
Data set [3] has as its target T1, NAD-dependent protein deacetylase sirtuin-1 (Homo sapiens). Kind of data set: Inhibition of SIRT1 in etoposide-induced human MCF7 cells assessed as increase in p53 acetylation at Lys382 at 50 uM after 5 hrs by Western blotting analysis. The class given is cell-based. In outline: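 MCF-7 cells seeded 24 h ahead, then given 50 μM compound and 100 μM etoposide together for 5 h before harvest. Acetylated p53 detected by Western blot; run once per compound.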

Data set [4] relates to MCF7. Kind of data set: Cytotoxicity against human MCF7 cells assessed as cell death at 100 uM after 18 hrs by propidium iodide staining-based FACS flow cytometric analysis. The class given is functional.
Data set [5] concerns A549. Put plainly: Cell cycle arrest in human A549 cells assessed as accumulation at S phase at 100 uM after 18 hrs by propidium iodide staining-based FACS flow cytometric analysis (reference value: 17.8%). The class given is functional.
Data set [6] concerns the target T2, NAD-dependent protein deacetylase sirtuin-1 (Homo sapiens, UniProt Q96EB6).
T2 sequence (Q96EB6 whole entry): T1 sequence (whole entry)
Kind of data set: Inhibition of human recombinant GST-tagged SIRT1 using KI177 as substrate preincubated for 5 mins followed by enzyme addition measured after 1 hr by fluorescence assay. The method in brief: (§1)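 Fluor de Lys deacetylation assay. […] Mix preincubated 5 min at room temperature, started with enzyme, run 1 h at 37°C. Developer with 2 mM nicotinamide then added for 45 min at 37°C before fluorescence reading.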

Data set [7] concerns the target T1, NAD-dependent protein deacetylase sirtuin-1 (Homo sapiens). Kind of data set: Inhibition of SIRT1 in etoposide-induced human SH-SY5Y cells assessed as increase in p53 acetylation at Lys382 at 20 uM after 5 hrs by Western blotting analysis. The class given is cell-based. In outline:
(§2)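 ARPE-19 or SH-SY5Y cells seeded 24 h ahead, then given 20 μM compound and 100 μM etoposide together for 5 h before harvest. Acetylated p53 detected by Western blot. Mean ± SEM of 2 independent experiments.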

Data set [8] has as its system A549. Kind of data set: Growth inhibition of human A549 cells at >= 50 uM after 48 hrs by sulforhodamine B assay. The class given is functional, cell-based.
The target of data set [9] is T1, NAD-dependent protein deacetylase sirtuin-1 (Homo sapiens). Kind of data set: Inhibition of SIRT1 in etoposide-induced human ARPE19 cells assessed as increase in p53 acetylation at Lys382 at 20 uM after 5 hrs by Western blotting analysis. The class given is cell-based. In outline:
as §2

The test system of data set [10] is MCF7. Put plainly: Cell cycle arrest in human MCF7 cells assessed as accumulation at G1 phase at 100 uM after 18 hrs by propidium iodide staining-based FACS flow cytometric analysis (reference value: 67.6%). The format is functional.
Data set [11] concerns A549. Put plainly: Cell cycle arrest in human A549 cells assessed as accumulation at G2 phase at 100 uM after 18 hrs by propidium iodide staining-based FACS flow cytometric analysis (reference value: 19.4%). The format is functional.
Data set [12] in a line: Cytotoxicity against human ARPE19 cells at 20 uM by LDH assay. The format is cell-based. Particulars: arpe-19, 20 µM.
For data set [13], the system named is MCF7. Put plainly: Effect on alpha-tubulin acetylation in human MCF7 cells at 50 uM after 6 to 18 hrs by Western blotting analysis. The class given is functional, cell-based. In outline:
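MCF-7 cells seeded 24 h ahead, treated for 6 or 18 h, then lysed in M-PER. Lysates run on SDS-PAGE, transferred to nitrocellulose and probed with mouse monoclonal anti-acetylated α-tubulin and anti-total α-tubulin. Detection with peroxidase anti-mouse secondary and ECL Plus.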

Data set [14] addresses T3, NAD-dependent protein deacetylase sirtuin-2 (Homo sapiens) (UniProt Q8IXJ6).
T3 sequence (whole entry): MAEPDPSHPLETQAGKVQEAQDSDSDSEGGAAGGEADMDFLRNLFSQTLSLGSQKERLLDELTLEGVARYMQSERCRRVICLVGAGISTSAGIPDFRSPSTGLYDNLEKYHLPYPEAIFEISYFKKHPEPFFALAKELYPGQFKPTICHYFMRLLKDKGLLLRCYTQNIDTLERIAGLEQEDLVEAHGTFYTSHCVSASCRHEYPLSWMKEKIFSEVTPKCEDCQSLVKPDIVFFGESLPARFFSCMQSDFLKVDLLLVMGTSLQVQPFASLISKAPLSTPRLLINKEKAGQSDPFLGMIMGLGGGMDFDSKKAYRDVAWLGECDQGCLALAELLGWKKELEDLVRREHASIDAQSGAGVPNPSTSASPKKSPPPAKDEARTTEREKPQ
Kind of data set: Inhibition of human recombinant GST-tagged SIRT2 using KI179 as substrate at 50 uM preincubated for 5 mins followed by enzyme addition measured after 1 hr by fluorescence assay relative to control. In outline:
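Recombinant GST-SIRT2, Fluor de Lys assay in SIRT assay buffer. Acetylated peptide KI179 at 0.7 Km (Km 198 µM) and NAD+ at 0.9 Km (reported Km 547 µM). Buffer, substrate, NAD+ and compound in DMSO preincubated 5 min at room temperature. Enzyme added to start; 1 h at 37 °C. Developer with 2 mM nicotinamide added; 45 min at 37 °C; fluorescence read. Mean ± SD, ≥3 experiments.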

In data set [15] the target is T4, NAD-dependent protein deacetylase sirtuin-2 (Homo sapiens, UniProt Q8IXJ6).
T4 sequence (Q8IXJ6 whole entry): T3 sequence (whole entry)
Kind of data set: Inhibition of human recombinant GST-tagged SIRT2 using KI179 as substrate preincubated for 5 mins followed by enzyme addition measured after 1 hr by fluorescence assay. In outline: as §1

Data set [16] can be described thus: Cytotoxicity against human SH-SY5Y cells at 20 uM by LDH assay. The format is cell-based.
The test system of data set [17] is A549. Put plainly: Cytotoxicity against human A549 cells assessed as cell death at 100 uM after 18 hrs by propidium iodide staining-based FACS flow cytometric analysis. The class given is functional.

The source made the active and inactive calls. The calls are words filed in the database; no cut-off is given here.

Regarding `COc1ccc(C(=O)CNC(=O)[C@H](CCCCNC(C)=S)NC(=O)OCc2ccccc2)cc1`, the inhibition in data set [1] and in data set [14] was 97% each time. In addition, the Activity with MCF7 [2] is 8.7%; in the data set on A549 [5], 7.7%; in the data set with MCF7 [10], 80.5%; in the data set on A549 [11], 9.4%; in data set [12] it was “Non-toxic”; in [16], “Non-toxic”. Besides, the inhibition result in data set [3], in [7] and in [9] was “Active” in each case. Further, the result with MCF7 [4], in the data set with MCF7 [13] and with A549 [17] was inactive. In addition, the IC50 in data set [6] came out at 890 nM; in [15], 2530 nM. Besides, the “growth inhibition (GI)” value with A549 [8] is “Active”.
